proCasp7 act: activates human procaspase-7, counter-screen for procaspase-3 activators; recombinant procaspase-7, Ac-DEVD-pNA absorbance 405 nm; D23A/D198A/D206A triple mutant, cannot self-cleave; scale: DMSO 0, 5 µM enzyme 100; activation, % at 8.5 µM; P55210; 330,000 compounds, 0.093% hits;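 active means percent activation above the screen-wide mean plus 3 SD, cut at about 25% in these data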
Target sequence (P55210 whole entry D23A/D198A/D206A): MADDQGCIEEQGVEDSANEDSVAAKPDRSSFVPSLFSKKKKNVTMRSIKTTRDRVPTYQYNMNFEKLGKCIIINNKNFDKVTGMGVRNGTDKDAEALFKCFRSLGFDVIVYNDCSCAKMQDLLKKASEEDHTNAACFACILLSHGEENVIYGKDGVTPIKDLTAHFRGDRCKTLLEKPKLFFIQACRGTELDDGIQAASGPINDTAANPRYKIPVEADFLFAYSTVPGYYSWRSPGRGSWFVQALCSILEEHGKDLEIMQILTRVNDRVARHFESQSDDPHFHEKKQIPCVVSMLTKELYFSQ
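System: Uncleavable procaspase-7 mutant enzyme; Amount: 2 µM procaspase-7 mutant as dispensed; Schedule: 1 h compound preincubation, 2 h substrate cleavage, 25 °C; Measured by: 405 nm absorbance of p-nitroaniline; Evaluation: percent activation from buffer-corrected 0–120 min absorbance change; Control set: low DMSO alone, high DMSO plus 5 µM PC-7.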
Calb FLC: affects C. albicans growth with fluconazole; AID 1979; growth inhibition, % (concentration not given with the values); 300,000 compounds, 0.57% hits; C. albicans CaCi-2 + fluconazole, Alamar Blue growth, 48 h;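 active means growth inhibition above about 58% in most replicates, limit read from the data, passing the limit was not always enough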;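 further: all wells also contain fluconazole at 8 µg/ml as a sub-toxic cotreatment; 0% = median of DMSO wells and 100% = median of geldanamycin control wells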
HIF activator: HIF pathway transcriptional activation; U2OS HRE-luciferase reporter, luminescence; normalized: DMSO 0%, desferrioxamine 100%; activation, % at 7.5 µM (by protocol); 300,000 compounds, 0.32% hits;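 active means mean activation of at least 10% of the iron chelator positive control signal, with at least half of replicates also reaching 10%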
procasp3 activ: activates human procaspase-3. P42574. recombinant procaspase-3 D3A, Ac-DEVD-pNA absorbance 405 nm. activation, % at 8.5 µM. 330,000 compounds, 0.11% hits;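 active means activation above the mean of all tested compounds plus 3 SD, cut at about 21% in these data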;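 further: 0% = DMSO alone and 100% = DMSO wells spiked with extra 5 µM PC-3 D3A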
Target sequence (P42574 whole entry D9A/D28A/D175A): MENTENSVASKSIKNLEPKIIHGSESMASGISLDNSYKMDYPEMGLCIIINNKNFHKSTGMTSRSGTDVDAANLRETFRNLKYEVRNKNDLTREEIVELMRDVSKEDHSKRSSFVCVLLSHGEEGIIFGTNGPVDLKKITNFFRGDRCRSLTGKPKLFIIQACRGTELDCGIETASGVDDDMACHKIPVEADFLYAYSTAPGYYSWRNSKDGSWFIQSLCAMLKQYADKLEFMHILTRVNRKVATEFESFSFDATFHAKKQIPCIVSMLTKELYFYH
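Assay system – Procaspase-3 D3A mutant · Benchmarks – DMSO low control, extra-enzyme high control · Technique – 405 nm absorbance of p-nitroaniline, reads at 0 and 120 min · Doses – 8.5 µM nominal · Measure – % activation between DMSO and enzyme-spiked controls · Also added – Ac-DEVD-pNA chromogenic peptide substrate · Schedule – 1 h compound preincubation, 2 h substrate hydrolysis at 25 °C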
Neddylation inh: inhibitors of human cullin neddylation. P61081+Q13564. TR-FRET cullin neddylation, biochemical. inhibition, % at 25 µM. 360,000 compounds, 0.58% hits. AID 651699; in the data active means inhibition above about 36%
GAA850 FXN act: activators of GAA850 frataxin (FXN) promoter. HEK293 lucGAA850 FXN promoter luciferase reporter, 24 h; percent of 10 µM SAHA response. activation, % at 6 µM. 360,000 compounds, 0.56% hits. AID 540364;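 active means activation above the average of all compounds screened plus 3 SD, cutoff fixed separately per campaign, cut at about 7.5% in these data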;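 further: 0% = DMSO wells and 100% = 10 µM SAHA wells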
Active calls of the source: *. Sampled rows, rich in hits. Any-hit rate of the full collection: about 1.9%.

How did O=C(Nc1cc(Cl)cc(Cl)c1)N[C@@H]1CC[C@@H](CCNS(=O)(=O)c2cccc(F)c2)O[C@@H]1CO do in these assays?
Neddylation inh: -7.2

How did Cc1ccc2cc(C3C(C#N)=C(N)Oc4c3ccc3cccnc43)c(=O)[nH]c2c1 (stereo not drawn) do in these assays?
proCasp7 act: -6.4; Calb FLC: 87.1*; HIF activator: 1.2; procasp3 activ: -7.6; Neddylation inh: -2.3; GAA850 FXN act: -1.3

How did CN1[C@@H](COCc2ccccc2)C=CS1(=O)=O do in these assays?
Neddylation inh: 2.4

How did CN(C)CCOC(=O)c1sc2ccccc2c1Cl do in these assays?
proCasp7 act: 5.7; Calb FLC: 110.4*; HIF activator: -0.4; procasp3 activ: 1.9; Neddylation inh: -64.5; GAA850 FXN act: -1.6

Results for Cc1ccc(C)c(NC(=S)NNC(=O)c2csc(C(C)C)c2)c1 ?
proCasp7 act: -6.4; Calb FLC: 92.4*; HIF activator: 1.1; procasp3 activ: -1.2; Neddylation inh: -1.6; GAA850 FXN act: 0.8

What do the screens show for `COCCNC(=O)C1(C)CCCN(Cc2ccccc2N(C)C)C1` (stereo not drawn)?
Neddylation inh: 2.3; GAA850 FXN act: -1.1

What do the screens show for `O=C1C(CN2CCCC2)CCCC1CN1CCCC1` (stereo not drawn)?
Neddylation inh: -11.1; GAA850 FXN act: -0.7

How did Oc1c(Br)cc(Br)cc1CNc1cccc2cccnc12 do in these assays?
proCasp7 act: -20.9; Calb FLC: 81.0*; HIF activator: -14.8; procasp3 activ: -6.3; Neddylation inh: -15.0; GAA850 FXN act: 0.4

Results for O=C1C=CC(=O)N1c1ccc(Sc2ccc([N+](=O)[O-])cc2)cc1 ?
proCasp7 act: 5.7; Calb FLC: -3.4; HIF activator: -0.1; procasp3 activ: -1.7

Results for COc1ccc(-c2cc(C(=O)Nc3cc(C)n(Cc4ccc(Cl)cc4)n3)no2)cc1OC ?
proCasp7 act: -5.8; Calb FLC: inconclusive; HIF activator: 2.6; procasp3 activ: -1.3; Neddylation inh: 46.7*; GAA850 FXN act: -3.2

Results for CN1CCN(C(=S)c2ccc(-c3cccc(Cl)c3Cl)o2)CC1 ?
proCasp7 act: 5.5; Calb FLC: -29.3; HIF activator: 4.3; procasp3 activ: 0.0; Neddylation inh: -9.1; GAA850 FXN act: 6.9

What do the screens show for `COc1ccccc1CNc1nc(NCc2ccccc2)nc2ccsc12`?
Neddylation inh: -13.2; GAA850 FXN act: -1.8

Results for CCN(CC)S(=O)(=O)c1cc(OC)ccc1N=Nc1ccc(O)c2ncccc12 ?
Calb FLC: 85.7*; HIF activator: 3.5; Neddylation inh: -33.0; GAA850 FXN act: 0.2

What do the screens show for `O=[N+]([O-])c1ccc2c(c1)-c1ccccc1C2O` (stereo not drawn)?
Neddylation inh: -36.4; GAA850 FXN act: -1.0

Results for C(=C\c1ccccc1)/CN1CCN(c2ncnc3c2oc2ccccc23)CC1 ?
proCasp7 act: -1.9; Calb FLC: 92.0*; HIF activator: 0.6; procasp3 activ: 2.6; Neddylation inh: 27.7; GAA850 FXN act: -2.8

Results for CCOC(=O)/C(=C\c1ccc(OC(F)F)cc1)C1=Nn2c(nnc2-c2ccc(Cl)cc2)SC1 ?
proCasp7 act: -14.8; Calb FLC: inconclusive; HIF activator: -3.1; procasp3 activ: -10.5; Neddylation inh: -8.7; GAA850 FXN act: 8.2*

What do the screens show for `O=C(O)c1cnc(-c2ccccc2)nc1Sc1ccc(Cl)cc1`?
proCasp7 act: -9.7; Calb FLC: 98.7*; HIF activator: -0.3; procasp3 activ: -6.9; Neddylation inh: -43.6; GAA850 FXN act: 1.3

What do the screens show for `COc1ccc(CN2CCNC(=O)C2CC(=O)NC2CCCCC2)c(OC)c1` (stereo not drawn)?
proCasp7 act: 13.0; Calb FLC: -29.9; HIF activator: -2.2; procasp3 activ: -2.5; Neddylation inh: 2.4; GAA850 FXN act: 0.5

What do the screens show for `CCOC(=O)c1c(C)oc2cc(Cl)c(O)c(CN(C)C)c12`?
proCasp7 act: 4.3; Calb FLC: -2.8; HIF activator: 0.3; procasp3 activ: -0.8; Neddylation inh: 2.7; GAA850 FXN act: -0.4

How did CCN1/C(=C/c2ccc3cc(C)ccc3[n+]2CC)Sc2ccc3sccc3c21 do in these assays?
proCasp7 act: -11.6; Calb FLC: 101.1*; HIF activator: 1.2; procasp3 activ: -10.3; Neddylation inh: 13.3; GAA850 FXN act: -4.4

Results for COc1ccc(/C=C2\SC(=O)N(CC(=O)NNC(=O)c3ccccc3O)C2=O)cc1 ?
proCasp7 act: 11.7; Calb FLC: 25.2; HIF activator: -0.7; procasp3 activ: 8.0; Neddylation inh: 22.8; GAA850 FXN act: 1.4

How did CC(C)(C)C1CCN2CCCC(c3ccccc3)(C1)C2=O (stereo not drawn) do in these assays?
Neddylation inh: 1.0

What do the screens show for `N#C/C(=C\c1ccc([N+](=O)[O-])o1)c1nc2ccccc2[nH]1`?
proCasp7 act: -7.2; Calb FLC: 25.1; HIF activator: 1.2; procasp3 activ: 4.5

Results for COCCCNc1cc(C)nc2ccccc12 ?
proCasp7 act: -8.4; Calb FLC: 2.1; HIF activator: -1.8; procasp3 activ: 2.6; Neddylation inh: -2.4; GAA850 FXN act: 1.7

What do the screens show for `O=c1c2cc(Cl)ccc2nc(-c2ccc(Cl)c(Cl)c2)n1O`?
proCasp7 act: 4.8; Calb FLC: 100.6*; HIF activator: -0.4; procasp3 activ: -3.5; Neddylation inh: 7.5; GAA850 FXN act: 0.7

What do the screens show for `CN(C)S(=O)(=O)c1ccc(N2CCCC2)c(C(=O)Nc2ccc(F)cc2F)c1`?
proCasp7 act: -8.9; Calb FLC: -14.2; HIF activator: 0.2; procasp3 activ: -11.2; Neddylation inh: 8.6; GAA850 FXN act: 1.1

What do the screens show for `CCOC(=O)N1CCC(c2cc(=O)n3[nH]ccc3n2)CC1`?
proCasp7 act: 3.9; Calb FLC: -2.4; HIF activator: 0.0; procasp3 activ: 8.1; Neddylation inh: 41.3*; GAA850 FXN act: -0.1

How did CCCOc1cccc(C2C(C(=O)c3ccco3)=C(O)C(=O)N2CCN(CC)CC)c1 (stereo not drawn) do in these assays?
proCasp7 act: 4.6; Calb FLC: 2.2; HIF activator: -0.3; procasp3 activ: -3.9; Neddylation inh: 2.3; GAA850 FXN act: -1.0

Results for CCOC(=O)C(NC(C)=O)(N1CCOCC1)C(F)(F)F (stereo not drawn) ?
proCasp7 act: 7.9; Calb FLC: -4.0; HIF activator: 49.5*; procasp3 activ: 4.8

What do the screens show for `O=C(Nc1nc(-c2ccccn2)cs1)c1cccc(-n2cnnn2)c1`?
proCasp7 act: 5.3; Calb FLC: -15.1; HIF activator: 19.6*; procasp3 activ: -2.3; Neddylation inh: 1.7; GAA850 FXN act: -2.3
